Screening data from PubChem.
aDG glyco act = increases alpha dystroglycan glycosylation; activation, % at 10 µM; Pro5-aDG cells, alpha-DG glycosylation AlphaScreen (IIH6); 0% Pro5, 100% B10-LARGE cell signal; 0.22% of 360,000 active;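 active = activation of at least 8% versus controls, or a plate z-score of at least 8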;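 also: Pro5 are CHO cells carrying HIG-tagged alpha-DG that lacks glycosylation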
CSN deneddyl inh = blocks human CSN-mediated cullin deneddylation. Q92905. Purified CSN, SCF-Nedd8-OG deneddylation, fluorescence polarization. inhibition, % at 12.5 µM. 0.38% of 360,000 active. AID 651999;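 active = pattern-corrected inhibition above about 35%, with an unprinted fluorescence ratio check between 0.5 and 1.5, limit read from the data, passing the limit was not always enough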;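 also: 0% = enzyme with substrate and 100% = substrate without enzyme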
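Assay system: Purified human Csn5 enzyme expressed in HEK293T cells | Amount: Enzyme 0.24 nM | Measured by: Fluorescence polarization readout | Medium: Tris/NaCl/DTT buffer, pH 7.5 | Compound dosing: One concentration, 12.5 µM, 0.25% DMSO | Times: 90 min incubation of compound, enzyme and substrate at room temperature | Control set: no-enzyme wells high, enzyme-with-substrate wells low | Read-out: % inhibition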
Rev-erbA mod = Rev-erb alpha (human) modulation | Rev-erbα–FITC-DNA binding, fluorescence polarization, 90 min | activity, % at 10 µM | 0.79% of 370,000 active;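 active = activity above about 14%, limit read from the data; passing the limit was not always enough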;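 also: 0% = DMSO wells with 35 nM protein and 100% = DMSO wells with 750 nM protein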
HNF4A DNA FP = change in binding of human HNF4 alpha to DNA. P41235. HNF4a-FITC DNA binding, fluorescence polarization, 1 h. activity change, % at 10 µM. 0.3% of 360,000 active. AID 1224865; in the data active = activity change above about 30%, passing the limit was not always enough
Target sequence (P41235 whole entry, looked up): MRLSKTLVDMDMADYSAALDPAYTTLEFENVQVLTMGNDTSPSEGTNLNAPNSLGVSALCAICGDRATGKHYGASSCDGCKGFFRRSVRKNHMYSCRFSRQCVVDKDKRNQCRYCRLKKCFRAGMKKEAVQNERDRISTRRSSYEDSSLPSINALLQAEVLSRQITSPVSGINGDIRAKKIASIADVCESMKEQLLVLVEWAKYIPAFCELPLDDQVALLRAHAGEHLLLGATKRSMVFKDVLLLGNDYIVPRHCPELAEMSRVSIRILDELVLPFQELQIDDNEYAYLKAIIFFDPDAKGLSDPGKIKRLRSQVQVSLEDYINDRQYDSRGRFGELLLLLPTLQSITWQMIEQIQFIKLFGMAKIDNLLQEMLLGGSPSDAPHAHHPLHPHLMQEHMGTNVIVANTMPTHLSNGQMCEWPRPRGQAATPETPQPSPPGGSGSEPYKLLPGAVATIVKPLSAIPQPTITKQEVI
* marks the source's active call; other numbers are inactive results. Shown are actives, neighbours in structure and some others; about 1.5% of the full set was active somewhere.

What do the screens show for `Cn1c(SCc2ccc(C(C)(C)C)cc2)nnc1-c1ccco1`?
Rev-erbA mod: 1.8

How did Cc1nc2c(-c3ccc(Cl)cc3)c(C)[nH]n2c(=O)c1Cc1ccccc1 do in these assays?
aDG glyco act: 12.1*; CSN deneddyl inh: -0.4; Rev-erbA mod: -0.8; HNF4A DNA FP: 0.6

How did CCOC(=O)Cn1cc(CN2CCS(=O)(=O)N(Cc3ccc(Cl)cc3)C(C(=O)OC)C2)nn1 (stereo not drawn) do in these assays?
Rev-erbA mod: -5.4

How did O=C(COc1ccc(/C=N/NC(=O)c2cc3ccccc3o2)cc1Cl)Nc1ccccc1 do in these assays?
aDG glyco act: -0.3; CSN deneddyl inh: 119.5*; HNF4A DNA FP: 45.3*

What do the screens show for `CCC(C(=O)O)N1C(=O)/C(=C/c2cccn2C)SC1=S` (stereo not drawn)?
aDG glyco act: 0.2; CSN deneddyl inh: 82.0*; Rev-erbA mod: 6.2; HNF4A DNA FP: 101.2*

What do the screens show for `CC(C)c1ccc(-n2cccc2/C=C2/C(=N)N3C=CSC3=NC2=O)cc1`?
aDG glyco act: -0.2; CSN deneddyl inh: 22.1; Rev-erbA mod: 8.7; HNF4A DNA FP: 51.4*

How did CC1(C)CC(c2nc(-c3ccccc3)cs2)CCS1 (stereo not drawn) do in these assays?
aDG glyco act: -0.4; CSN deneddyl inh: 96.8*; Rev-erbA mod: 4.6; HNF4A DNA FP: 16.7

Results for C=CCOC(=O)N[C@H](c1ccc2ccccc2c1)[C@H](C)/C=C/CC(=O)OC ?
Rev-erbA mod: -2.0

What do the screens show for `COc1ccc(-n2c(SCC(=O)Nc3cc(C)c(NC(=O)c4ccccc4)cc3OC)nnc2-c2ccccc2F)cc1`?
Rev-erbA mod: -2.6

Results for CO[C@H]([C@H](C)/C=C/N(C)C=O)[C@@H](C)C(=O)CC[C@H](C)[C@H](O)[C@H](C)[C@H]1OC(=O)/C=C/C(C)=C/C[C@H](O)C[C@@H]2C=CC[C@@H](C[C@H](OC)[C@@]3(CO3)[C@@H](OC)C[C@@H](OC)[C@@H]1C)O2 ?
Rev-erbA mod: -3.4

Results for N#Cc1c(C(F)(F)F)cc(-c2ccccc2)nc1SCc1nc(N)nc(N2CCOCC2)n1 ?
aDG glyco act: 0.4; CSN deneddyl inh: 60.5*; Rev-erbA mod: 13.2; HNF4A DNA FP: 29.0

Results for COc1ccccc1CN1CC(C(=O)NCc2nc3ccccc3n2C)CCC1=O (stereo not drawn) ?
aDG glyco act: -0.2; CSN deneddyl inh: -0.3; Rev-erbA mod: 3.9; HNF4A DNA FP: 1.0

Results for O=c1cc(-c2ccccc2Cl)oc2c(NS(=O)(=O)c3cc(Cl)cc(Cl)c3O)ccc(O)c12 ?
aDG glyco act: 0.0; CSN deneddyl inh: 47.1*; HNF4A DNA FP: -21.5

What do the screens show for `C(=N\NC1=Nc2cccc3cccc1c23)/c1ccccn1`?
aDG glyco act: -0.5; CSN deneddyl inh: 14.5; Rev-erbA mod: 3.4; HNF4A DNA FP: 54.4*

How did CC(COc1ccccc1)CN1CCC(C(O)(c2ccccc2)c2ccccc2)CC1 (stereo not drawn) do in these assays?
Rev-erbA mod: -4.0

How did O=C1NC[C@H](CC2CCCCC2)N(CCc2cccc(F)c2)C1=O do in these assays?
aDG glyco act: 0.7; CSN deneddyl inh: 38.1*; Rev-erbA mod: -3.0; HNF4A DNA FP: 3.6

Results for CCCC[C@@H]1C(=O)N2N=Cc3cc4ccccc4cc3[C@H]2N2N=Cc3cc4ccccc4cc3[C@@H]12 ?
Rev-erbA mod: 14.4

Results for COc1ccccc1/C=N/NC(=O)CC(=O)Nc1ccc(Cl)c(Cl)c1 ?
aDG glyco act: 0.5; CSN deneddyl inh: -3.1; Rev-erbA mod: 3.4; HNF4A DNA FP: 44.4*

How did CCCCCCCC(=O)N/N=C/c1ccc([N+](=O)[O-])o1 do in these assays?
aDG glyco act: 0.9; CSN deneddyl inh: 7.7; Rev-erbA mod: -2.6; HNF4A DNA FP: -3.1

Results for CC(C)=Cc1oc2ccc([N+](=O)[O-])cc2c1N1CCOCC1 ?
aDG glyco act: -0.4; CSN deneddyl inh: -6.8; Rev-erbA mod: -3.2; HNF4A DNA FP: 1.8

What do the screens show for `CN(C)c1ccc(N/C=C/C(=O)c2ccccc2)cc1`?
aDG glyco act: -0.1; CSN deneddyl inh: 11.2; Rev-erbA mod: 11.6; HNF4A DNA FP: 38.4*

How did Cc1cc(C(F)(F)F)c2c(N)c(C(=O)NCc3ccc(Cl)cc3)sc2n1 do in these assays?
aDG glyco act: 0.3; CSN deneddyl inh: -0.1; Rev-erbA mod: -6.4; HNF4A DNA FP: 1.0

What do the screens show for `COc1ccc2cc(C(=O)Nc3ccc(F)cc3)sc(=O)c2c1OC`?
aDG glyco act: -0.1; CSN deneddyl inh: 40.8*; Rev-erbA mod: -9.2; HNF4A DNA FP: -1.3

How did CC(C)C[C@H]1CNC(=S)N1C[C@H]1CCCN1C[C@H](CC(C)C)N1C[C@H](Cc2ccccc2)N(CCc2ccccc2)C1=S do in these assays?
aDG glyco act: 0.6; CSN deneddyl inh: 110.1*; Rev-erbA mod: -1.8; HNF4A DNA FP: -0.8

Results for COC(=O)[C@H](C(C)C)N1Cc2nnn(CC3CCCCC3)c2-c2cc(F)ccc2S1(=O)=O ?
Rev-erbA mod: 3.4

Results for CCc1ccc(/C(C)=N/NC(=O)CNC(=O)/C=C/c2ccco2)cc1 ?
aDG glyco act: 0.0; CSN deneddyl inh: 37.6*; HNF4A DNA FP: -59.7

What do the screens show for `Cc1nc(SCC(=O)Nc2ccccn2)n[nH]1`?
aDG glyco act: -0.2; CSN deneddyl inh: 2.7; Rev-erbA mod: 2.1; HNF4A DNA FP: 2.6

How did COC(=O)C[C@@H]1CC[C@@H]2[C@@H](COc3ccc(NS(=O)(=O)c4ccc(F)cc4)cc3C(=O)N2C)O1 do in these assays?
Rev-erbA mod: 6.0

What do the screens show for `Cc1cc(-c2ccccc2)nc(Nc2nc3c(C)cccc3c(=O)[nH]2)n1`?
aDG glyco act: 0.1; CSN deneddyl inh: 13.7; Rev-erbA mod: -15.8; HNF4A DNA FP: 52.6*

What do the screens show for `S=c1[nH]nc(-c2cc(-c3ccco3)[nH]n2)n1-c1ccccc1Cl`?
aDG glyco act: -0.2; CSN deneddyl inh: 35.6*; Rev-erbA mod: -6.0; HNF4A DNA FP: -9.4

How did COc1cccc(Cn2cc(COC(=O)NCC(C)C)nn2)c1 do in these assays?
Rev-erbA mod: 3.0

Results for COc1ccc(N2CCN(c3ccc(C(N)=O)cc3[N+](=O)[O-])CC2)cc1 ?
aDG glyco act: 0.8; CSN deneddyl inh: 74.5*; Rev-erbA mod: -4.2; HNF4A DNA FP: -2.6

What do the screens show for `S=C(NCCc1ccccc1)Nc1cccc2cnccc12`?
aDG glyco act: 9.0*; CSN deneddyl inh: 0.0; Rev-erbA mod: -0.5; HNF4A DNA FP: 2.1

What do the screens show for `Cc1ccc(C(=O)O)cc1-c1ccc(/C=C2\SC(=O)N(CC(=O)Nc3ccccc3)C2=O)o1`?
aDG glyco act: -0.1; CSN deneddyl inh: 19.1; Rev-erbA mod: -2.4; HNF4A DNA FP: 6.3

What do the screens show for `CC1(C)O[C@@H]2CC3C4CCC5=CC(=O)CCC5(C)[C@]4(F)C(O)CC3(C)[C@]2(C(=O)CCl)O1` (stereo partly drawn)?
Rev-erbA mod: -2.3

Results for CC1(C)S[C@@H]2C(NC(=O)[C@@H](N)c3ccc(O)cc3)C(=O)N2[C@H]1C(=O)O (stereo partly drawn) ?
Rev-erbA mod: -5.1

What do the screens show for `O=C(NCc1cccc2ccccc12)Nc1ccccc1`?
aDG glyco act: 0.1; CSN deneddyl inh: 7.9; Rev-erbA mod: -6.4; HNF4A DNA FP: 6.3
